Here are results for three compounds from article PMC6982536 (Nature chemical biology, 2019).

One assay has as its system CMV promoter. As to the kind of experiment: iRFP expression from the CMV promoter in HEK cells with ligand. As to conditions: 1µM of procaterol or 2 µM of epinephrine vs DMEM. The class given is cell-based. Summed up:
(§1)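 HEK293 cultured at 37 °C, 5% CO2 in DMEM were seeded at 50 000 cells/well 24 h before transfection. Transfection used 400 ng reporter-containing DNA with Lipofectamine 2000 (3.75 µl per 1 µg DNA). Four hours later, medium was swapped for fresh medium with or without ligand.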

Another assay relates to EF1α promoter. Briefly: iRFP expression from the EF1α promoter in HEK cells with ligand. The class given is cell-based. As to conditions: 1µM of procaterol or 2 µM of epinephrine vs DMEM. The procedure, abridged: as §1
For another assay, the system named is NarX/NarL. The class given is cell-based. The procedure, abridged:
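HEK293 (37 °C, 5% CO2, DMEM) seeded at 50 000 cells/well 24 h before Lipofectamine 2000 transfection with 400 ng DNA, including NarL and a NarL-inducible Cerulean reporter. After 4 h, medium was replaced with fresh medium ± ligand. At 48 h, cells were Accutase-detached for flow cytometry. Total intensity (mean Cerulean of reporter-positive cells × positive fraction) was normalised to mCherry transfection-control total intensity.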

Assay [1] addresses β2AR^∆C::V2R^∆N::H^mut / β-arrestin::N^mut (Homo sapiens, UniProt P07550). As to the kind of experiment: GPCR/β-arrestin interaction rewired via TCS. Format: cell-based.
Another assay addresses FKBP/FRB^T2098L (Homo sapiens, UniProt P42345+P62942, T2098L). The class given is cell-based. To be noted: high ligand concentration, Fig. 3a conditions 11 and 12.
Another assay deals with FKBP/FRB. To be noted: read-out: EC50 (published value); cited from earlier work.

FKBP/FRB^T2098L, sequence (P62942 whole entry): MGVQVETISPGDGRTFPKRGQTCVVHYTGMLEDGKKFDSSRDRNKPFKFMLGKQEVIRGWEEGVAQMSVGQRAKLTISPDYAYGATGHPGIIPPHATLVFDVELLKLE
FKBP/FRB^T2098L, sequence (P42345 2012-2144 T2098L limits assumed): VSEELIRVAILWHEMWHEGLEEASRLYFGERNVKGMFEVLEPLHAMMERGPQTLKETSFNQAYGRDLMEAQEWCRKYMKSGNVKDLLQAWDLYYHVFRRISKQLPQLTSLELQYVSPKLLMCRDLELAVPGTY

In the case of `CNC[C@H](O)c1ccc(O)c(O)c1` [Epinephrine], the “induction of the CMV promoter” value with CMV promoter is on record as “factor of two”. In addition, the “effect on EF1α promoter” value in the assay on EF1α promoter is “not affected”.
Regarding `CCC(NC(C)C)C(O)c1ccc(O)c2[nH]c(=O)ccc12` (stereo not drawn) [Procaterol], the “effect on signaling via NarX/NarL system” value with NarX/NarL (procaterol, Fig. 4b conditions 2 and 3) was “did not affect”. The “induction of the CMV promoter” value with CMV promoter is listed as “factor of two”. The EC50 in assay [1] was 5 nM. The “effect on EF1α promoter” value in the assay on EF1α promoter is on record as “not affected”.
For `CO[C@H]1[C@@H](O)[C@H](C)C[C@H](C)/C=C/C=C/C=C(\C)[C@@H](c2c[nH]c3c(C)cccc23)C[C@@H]2CC[C@@H](C)[C@@](O)(O2)C(=O)C(=O)N2CCCC[C@H]2C(=O)O[C@H]([C@H](C)C[C@@H]2CC[C@@H](O)[C@H](OC)C2)C[C@H](O)[C@H](C)/C=C(\C)[C@H]1O` [A/C, C16-(S)-7-methylindolerapamycin], the “effect on wild-type NarX/NarL signaling” value in the assay on NarX/NarL (A/C, Fig. 3a conditions 2 and 3) was “did not affect”. In addition, the “dynamic range of ligand-induced signaling” value on FKBP/FRB^T2098L is “above 3 orders of magnitude”. Besides, the EC50 with FKBP/FRB was 10 nM.

Broadly, the EC50 is the midpoint of the concentration-response curve.
